For four molecules, IC50 and Activity results are on record in ChEMBL document CHEMBL1158053, “Polyoxygenated sterols from the Formosan soft coral Sinularia gibberosa” (J Nat Prod, 2006).

For orientation: IC50 means the point on the concentration scale where inhibition reaches its midpoint.

Series [1] in a line: Cytotoxicity against human Hep G2 cells by MTT assay. Format: functional, cell-based. Particulars: HepG2. In outline:
(§1)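 ATCC-sourced tumour lines (HepG2, MCF7, MDA-MB-231, A-549) were tested with the MTT colorimetric method.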

Series [2] has as its system MCF7. Kind of series: Cytotoxicity against human MCF7 cells by MTT assay. Format: functional, cell-based. The gist of the method:
as §1

The subject of series [3] is RAW264.7. In words: Cytotoxicity against mouse RAW264.7 cells assessed as cell survival at 10 uM by trypan blue staining. The series is classed as cell-based. Particulars: raw264.7, 10 µM. In outline: (§2)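 RAW 264.7 macrophages (DMEM, 10% heat-inactivated FBS, 37 °C, 5% CO2) were exposed to compound at 10 or 100 µM alongside the LPS-activation protocol. Viability was scored by trypan blue staining.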

Series [4] relates to RAW264.7. Kind of series: Antiinflammatory activity against LPS-stimulated mouse RAW264.7 cells assessed as inhibition of COX2 expression at 10 uM after 16 hrs by immunoblot analysis relative to control. Format: functional. Also noted: scale not given: the % may be the effect or the level left. In outline:
(§3)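 RAW 264.7 murine macrophages (ATCC TIB-71) grown in DMEM with 10% heat-inactivated FBS, 37 °C, 5% CO2. Cells activated with E. coli LPS (0.01 µg/mL) for 16 h with or without compound. Lysates were loaded at equal protein and analysed by SDS-PAGE and Western blot. Antibodies were anti-iNOS and anti-COX-2 (1:1000, 180 min), with β-actin reprobe as loading control. ECL detection. Intensity expressed relative to LPS-only group (100%); mean ± SD, n = 3.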
A general note: A western blot detects proteins with antibodies after separation by electrophoresis.

The subject of series [5] is RAW264.7. In words: Antiinflammatory activity against LPS-stimulated mouse RAW264.7 cells assessed as inhibition of iNOS expression at 10 uM after 16 hrs by immunoblot analysis relative to control. The series is classed as functional. On the set-up: scale not given: the % may be the effect or the level left. The gist of the method:
as §3

Series [6] concerns RAW264.7. In words: Cytotoxicity against mouse RAW264.7 cells assessed as cell loss at 100 uM by trypan blue staining. The series is classed as cell-based. Particulars: raw264.7, 100 µM. The gist of the method:
as §2

In series [7] the test system is MDA-MB-231. In words: Cytotoxicity against human MDA-MB-231 cells by MTT assay. Format: functional, cell-based. The gist of the method:
as §1

Series [8] concerns RAW264.7. Kind of series: Cytotoxicity against mouse RAW264.7 cells assessed as decrease in beta-actin at 100 uM by trypan blue staining. The series is classed as cell-based. As to conditions: raw264.7, 100 µM.
Series [9] deals with A549. In words: Cytotoxicity against human A549 cells by MTT assay. The series is classed as functional, cell-based. The gist of the method: as §1
On the technique in general: Tetrazolium assays rely on reduction of a dye to a coloured formazan, in cell work by metabolically active cells.

Values after ≈ are worked out from the molar mass of the structure shown. Active and inactive are the calls of the source. The rule behind the calls is not given here.

In the case of `C=C(CC[C@@H](C)[C@H]1CC[C@H]2[C@@H]3CC(=O)[C@]4(O)C[C@@H](O)C[C@H](O)[C@]4(C)[C@H]3CC[C@]12C)C(C)C` [GIBBEROKETOSTEROL], the IC50 in series [1] amounted to 13 µg/mL (≈ 29.1 µM); in series [2], 14.1 µg/mL (≈ 31.6 µM); in [7] it was 14.4 µg/mL (≈ 32.2 µM); in series [9], 14.5 µg/mL (≈ 32.5 µM). The Activity result is reported as “Non-toxic” in series [3]; 68.3% in series [4]; 44.5% in series [5]; 38.4% in [6]; “Active” in series [8].

In the case of `C=C(/C=C/[C@@H](C)[C@H]1CC[C@H]2[C@@H]3CC(=O)[C@H]4C[C@@H](O)C[C@H](O)[C@]4(C)[C@H]3CC[C@]12C)C(C)C` [GIBBEROKETOSTEROL C], the IC50 in series [1], in series [2], in series [7] and in series [9] was over 30 µg/mL each time.

Turning to `C=C(CC[C@@H](C)[C@H]1CC[C@H]2[C@@H]3C[C@@H]4O[C@@]45C[C@@H](O)C[C@H](O)[C@]5(C)[C@H]3CC[C@]12C)C(C)C` [GIBBEROEPOXYSTEROL], the IC50 in series [7] was determined as 15.9 µg/mL (≈ 36.9 µM); in series [9], 15.5 µg/mL (≈ 36 µM).

Take `C=C(/C=C/[C@@H](C)[C@H]1CC[C@H]2[C@@H]3CC(=O)[C@]4(O)C[C@@H](O)C[C@H](O)[C@]4(C)[C@H]3CC[C@]12C)C(C)C` [GIBBEROKETOSTEROL B]: the IC50 in series [1], in [2], in [7] and in series [9] was over 30 µg/mL in each case. In addition, the Activity result in series [3] is on record as “Non-toxic”. For the same molecule, the result in series [4] and in [5] was inactive.
